The text below walks through data of ChEMBL document CHEMBL5131563, “Accelerated Identification of Cell Active KRAS Inhibitory Macrocyclic Peptides using Mixture Libraries and Automated Ligand Identification System (ALIS) Technology” (J Med Chem, 2022).

Each structure is given as a SMILES string. *1 amine or outer side, *2 acyl side, *3 side chain or, on linkers, in order; H or OH if unused. Where a SMILES comes first, the peptide text is derived from it. Bridges are numbered along the chain shown (N, C = ends). [ ]: non-standard residue; d: D form. X1 = O=C([C@@H]1[C@H](c2ccccc2)CCN1[*:1])[*:2]; Pro(3R-Ph) = O=C(O)[C@H]1NCC[C@@H]1c1ccccc1; Bip = N[C@@H](Cc1ccc(-c2ccccc2)cc1)C(=O)O; Lys(N3) = [N-]=[N+]=NCCCC[C@H](N)C(=O)O

Broadly, the IC50 is the concentration that gives 50% inhibition. One may read the half-life as how long it takes for the measured level to halve. The EC50 is the concentration needed to bring the measured effect to its halfway point.

Series [1] has as its target T1, GTPase KRas (Homo sapiens, UniProt P01116, G12D). As to the kind of experiment: Inhibition of recombinant biotinylated KRAS G12D mutant (unknown origin) assessed as inhibition of SOS-catalyzed nucleotide exchange preincubated for 60 mins followed by addition of human SOS protein and unlabeled GTP and measured after 60 mins by TR-FRET analysis. The essentials:
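Biotinylated KRAS G12D was treated in EDTA buffer (1 h, RT), then loaded at 90 nM with 900 nM Bodipy-GDP and 15 nM Tb-streptavidin in Mg2+ buffer, HEPES pH 7.5 (6 h, RT). It was used at 1.5 nM assay solution with a 10-point, 3-fold DMSO compound series for 60 min at RT. A solution of 120 nM human SOS plus GTP was added for 60 min. The read-out was TR-FRET at 520/495 nm, normalized to DMSO and saturating-inhibitor controls, with a 4-parameter fit.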

Series [2] has as its target T1, GTPase KRas. As to the kind of experiment: Inhibition of KRAS in human ASPC1 cells harboring KRAS G12D mutant assessed as inhibition of ERK phosphorylation incubated for 18 hrs by AlphaScreen-based […] assay. It counts as cell-based. The essentials:
(§1)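 AsPC-1 cells (KRAS G12D) were seeded at 15 000 cells/well in phenol-red-free RPMI with 10% FBS and 25 mM HEPES, then incubated overnight at 37 °C and 5% CO2. Medium was switched to serum-free before dosing. Cells were given a dose–response titration for 2 or 18 h at 37 °C, washed and lysed with protease inhibitors. Phospho-ERK and total ERK were read by AlphaScreen SureFire multiplex, using the pERK/total ERK ratio. Curves were fit with a 4-parameter logistic.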
A general note: Bead proximity is the source of the signal in Alpha formats.

Series [3] concerns the target T1, GTPase KRas. The experiment in a line: Inhibition of KRAS in human ASPC1 cells harboring KRAS G12D mutant assessed as inhibition of ERK phosphorylation incubated for 2 hrs by AlphaScreen-based […] assay. In kind it is cell-based. The essentials: as §1
A short description of series [4]: Stability in human HeLa cell homogenate assessed as half life by LC-MS/MS analysis. It counts as ADME, cell-based. A digest of the protocol:
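HeLa cells suspended at 1 × 10^6 cells/mL, probe-sonicated on ice until homogeneous, stored frozen at –20 °C. Peptides incubated with homogenate (1 × 10^6 cells/mL equivalent); peptide loss over time quantified by LC-MS/MS to derive t1/2.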

Series [5] concerns HeLa. The experiment in a line: Cell permeability in human HeLa cells transfected with NanoLuc-HaloTag vector incubated for 4 hrs followed by treated with NanoBret618-azide ligand by NanoClick assay. It counts as ADME, cell-based.
The test system of series [6] is HeLa. As to the kind of experiment: Cell permeability in human HeLa cells transfected with NanoLuc-HaloTag vector incubated for 18 hrs followed by treated with NanoBret618-azide ligand by NanoClick assay. In kind it is ADME, cell-based.

T1 sequence (P01116 whole entry G12D): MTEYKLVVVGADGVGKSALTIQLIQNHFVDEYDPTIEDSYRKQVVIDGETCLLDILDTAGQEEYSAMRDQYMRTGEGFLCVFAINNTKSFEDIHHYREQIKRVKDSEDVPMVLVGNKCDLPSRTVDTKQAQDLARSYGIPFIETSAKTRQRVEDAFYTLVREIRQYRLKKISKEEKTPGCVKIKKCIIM

With `CC[C@H](C)[C@@H]1NC(=O)[C@H](Cc2ccc(-c3ccccc3)cc2)NC(=O)[C@H](CC(C)C)NC(=O)[C@@H]2[C@H](c3ccccc3)CCN2C(=O)[C@@H](NC(=O)[C@H](CCCNC(=N)N)NC(=O)[C@H](CCCNC(=N)N)NC(C)=O)CSSC[C@@H](C(=O)N[C@@H](CCCNC(=N)N)C(=O)N[C@@H](CCCNC(=N)N)C(N)=O)NC(=O)[C@H](C(C)C)NC(=O)[C@@H]2CCCN2C(=O)[C@H](CC(=O)O)NC(=O)[C@H](Cc2ccc(O)cc2)NC(=O)[C@H](CO)NC(=O)[C@H](C)NC1=O` (Ac-RRC[X1]L[Bip]IASYDPVCRR-NH2; disulfide 3-14), the IC50 on GTPase KRas [1] is under 0.001 µM; at GTPase KRas [2], 3.9 µM; at GTPase KRas [3], 3.8 µM. In addition, the half-life in series [4] is over 6.2 h.
On to `CC[C@H](C)[C@@H]1NC(=O)[C@H](Cc2ccc(-c3ccccc3)cc2)NC(=O)[C@H](CC(C)C)NC(=O)[C@@H]2[C@H](c3ccccc3)CCN2C(=O)[C@@H](NC(=O)[C@H](CCCNC(=N)N)NC(=O)[C@H](CCCNC(=N)N)NC(=O)[C@H](CCCCN=[N+]=[N-])NC(C)=O)CSSC[C@@H](C(=O)N[C@@H](CCCNC(=N)N)C(=O)N[C@@H](CCCNC(=N)N)C(N)=O)NC(=O)[C@H](C(C)C)NC(=O)[C@@H]2CCCN2C(=O)[C@H](CC(=O)O)NC(=O)[C@H](Cc2ccc(O)cc2)NC(=O)[C@H](CO)NC1=O`, for which the EC50 in the series on HeLa [5] is 7.32 µM; in the series with HeLa [6], 0.199 µM. The IC50 on GTPase KRas [1] was under 0.001 µM; on GTPase KRas [2] it was 19 µM; at GTPase KRas [3] it was 2.7 µM. The half-life in series [4] is over 6.2 h.
Regarding `CC[C@H](C)[C@@H]1NC(=O)[C@H](Cc2ccc(-c3ccccc3)cc2)NC(=O)[C@H](CC(C)C)NC(=O)[C@@H]2[C@@H](c3ccccc3)CCN2CC(=O)[C@@H](NC(=O)[C@H](CCCNC(=N)N)NC(=O)[C@H](CCCNC(=N)N)NC(C)=O)CSSC[C@@H](C(=O)N[C@@H](CCCNC(=N)N)C(=O)N[C@@H](CCCNC(=N)N)C(N)=O)NC(=O)[C@H](C(C)C)NC(=O)[C@@H]2CCCN2C(=O)[C@H](CC(=O)O)NC(=O)[C@H](Cc2ccc(O)cc2)NC(=O)[C@H](CO)NC1=O`, the IC50 at GTPase KRas [1] was under 0.001 µM; at GTPase KRas [2], 33 µM; at GTPase KRas [3], 3.3 µM. Besides, in series [4], the half-life was over 6.2 h.
As for `CC(=O)N[C@@H](CCCCN=[N+]=[N-])C(=O)N[C@@H](CCCNC(=N)N)C(=O)N[C@@H](CCCNC(=N)N)C(=O)N[C@H]1CSSC[C@@H](C(=O)N[C@@H](CCCNC(=N)N)C(=O)N[C@@H](CCCNC(=N)N)C(N)=O)NC(=O)[C@H](C(C)C)NC(=O)[C@@H]2CCCN2C(=O)[C@H](CC(=O)O)NC(=O)[C@H](Cc2ccc(O)cc2)NC(=O)[C@H](CO)NC(=O)[C@H](C)NC(=O)[C@H](Cc2ccc(-c3ccccc3)cc2)NC(=O)[C@H](CC(C)C)NC(=O)[C@@H]2[C@@H](c3ccccc3)CCN2C1=O` (Ac-[Lys(N3)]RRC[Pro(3R-Ph)]L[Bip]ASYDPVCRR-NH2; disulfide 4-14), the EC50 in the series on HeLa [5] stood at 1.49 µM; in the series on HeLa [6], 0.148 µM. In addition, the IC50 at GTPase KRas [1] is under 0.001 µM; on GTPase KRas [2], 6.8 µM; at GTPase KRas [3], 6.2 µM. Moreover, the half-life in series [4] is over 6.2 h.
